Laboratory results taken from ChEMBL document CHEMBL3102835, “Dimeric unnatural polyproline-rich peptides with enhanced antibacterial activity” (Bioorg Med Chem Lett, 2014).
≈ marks a conversion by molar mass, not a printed value.

Key:
Escherichia coli [1] = experiment: Drug uptake in Escherichia coli ATCC 25922 assessed as increase in cellular fluorescence at 10 uM after 6 hrs by confocal microscopic analysis; format: ADME, organism-based; conditions: in vivo
In short: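 E. coli ATCC 25922 grown to mid-exponential phase in MHB at 37 °C, pelleted and resuspended in fresh MHB. Exposed to 10 µM fluorescein-labelled peptide or buffer for 10 min, 1 h or 6 h at 37 °C. Cells washed in PBS, fixed in 10% formalin, stained with 1 µM Hoechst, mounted on poly-lysine coverslips. Confocal imaging at equal laser intensity.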

Escherichia coli [2] = experiment: Antibacterial activity against Escherichia coli by broth microdilution method; format: functional
In short: (§1)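 Broth microdilution. E. coli ATCC 25922 or S. aureus ATCC 25923 grown to mid-exponential phase in TSB at 37 °C, 200 rpm. MIC taken as the lowest concentration with no growth.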

Staphylococcus aureus = experiment: Antibacterial activity against Staphylococcus aureus by broth microdilution method; format: functional; in short: as §1
Escherichia coli [3] = experiment: Antibacterial activity against Escherichia coli ATCC 25922 assessed as release of beta-galactosidase at 20 µM after 1 hr relative to control
Escherichia coli [4] = experiment: Antibacterial activity against Escherichia coli ATCC 25922 assessed as release of beta-galactosidase at 5 times MIC after 1 hr relative to control; format: functional
Escherichia coli [5] = experiment: Antibacterial activity against Escherichia coli ATCC 25922 assessed as release of beta-galactosidase after 1 hr relative to control; format: functional
In short: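 Cells washed twice in TSB, then exposed to peptide at 1× or 5× MIC for 1 h at 37 °C. Supernatant collected by cold centrifugation and mixed with ONPG. Release expressed versus buffer control.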

[6] = Toxicity in human RBC assessed as hemolysis by measuring hemoglobin release at 1 uM after 1 hr; format: cell-based; conditions: erythrocyte
In short: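 Fresh human RBCs from healthy volunteers, washed three times in PBS pH 7.4 and used as an 8% (v/v) suspension. Mixed with two-fold serial peptide dilutions and incubated 1 h at 37 °C. Positive controls were melittin and 1% Triton X-100.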

| SMILES | Drug uptake (Escherichia coli [1]) | MIC (Escherichia coli [2]) | MIC (Staphylococcus aureus) | fold change (FC) (Escherichia coli [3]) | fold change (FC) (Escherichia coli [4]) | fold change (FC) (Escherichia coli [5]) | Activity [6] |
| --- | --- | --- | --- | --- | --- | --- | --- |
| CC(=O)NCC(=O)N(CCCCC(=O)NCCC(=O)N1CC(OCC(C)C)C[C@H]1C(=O)N1CC(OCCCNC(=N)N)C[C@H]1C(=O)N1CC(OCCCNC(=N)N)C[C@H]1C(=O)N1CC(OCC(C)C)C[C@H]1C(=O)N1CC(OCCCNC(=N)N)C[C@H]1C(=O)N1CC(OCCCNC(=N)N)C[C@H]1C(=O)N1CC(OCC(C)C)C[C@H]1C(=O)N1CC(OCCCNC(=N)N)C[C@H]1C(=O)N1CC(OCCCNC(=N)N)C[C@H]1C(=O)N1CC(OCC(C)C)C[C@H]1C(N)=O)CCCCC(=O)NCCC(=O)N1CC(OCC(C)C)C[C@H]1C(=O)N1CC(OCCCNC(=N)N)C[C@H]1C(=O)N1CC(OCCCNC(=N)N)C[C@H]1C(=O)N1CC(OCC(C)C)C[C@H]1C(=O)N1CC(OCCCNC(=N)N)C[C@H]1C(=O)N1CC(OCCCNC(=N)N)C[C@H]1C(=O)N1CC(OCC(C)C)C[C@H]1C(=O)N1CC(OCCCNC(=N)N)C[C@H]1C(=O)N1CC(OCCCNC(=N)N)C[C@H]1C(=O)N1CC(OCC(C)C)C[C@H]1C(N)=O (stereo not given in full) | – | 4 µM (≈ 17.4 µg/mL) | 8 µM (≈ 34.9 µg/mL) | – | – | – | – |
| CC(=O)NCC(=O)N(CCCCC(=O)NCCCC(=O)N1CC(OCC(C)C)C[C@H]1C(=O)N1CC(OCCCNC(=N)N)C[C@H]1C(=O)N1CC(OCCCNC(=N)N)C[C@H]1C(=O)N1CC(OCC(C)C)C[C@H]1C(=O)N1CC(OCCCNC(=N)N)C[C@H]1C(=O)N1CC(OCCCNC(=N)N)C[C@H]1C(=O)N1CC(OCC(C)C)C[C@H]1C(=O)N1CC(OCCCNC(=N)N)C[C@H]1C(=O)N1CC(OCCCNC(=N)N)C[C@H]1C(=O)N1CC(OCC(C)C)C[C@H]1C(N)=O)CCCCC(=O)NCCCC(=O)N1CC(OCC(C)C)C[C@H]1C(=O)N1CC(OCCCNC(=N)N)C[C@H]1C(=O)N1CC(OCCCNC(=N)N)C[C@H]1C(=O)N1CC(OCC(C)C)C[C@H]1C(=O)N1CC(OCCCNC(=N)N)C[C@H]1C(=O)N1CC(OCCCNC(=N)N)C[C@H]1C(=O)N1CC(OCC(C)C)C[C@H]1C(=O)N1CC(OCCCNC(=N)N)C[C@H]1C(=O)N1CC(OCCCNC(=N)N)C[C@H]1C(=O)N1CC(OCC(C)C)C[C@H]1C(N)=O (stereo not given in full) | – | 1 µM (≈ 4.39 µg/mL) | 4 µM (≈ 17.5 µg/mL) | – | – | – | – |
| CC[C@H](C)[C@H](NC(=O)CN)C(=O)NCC(=O)N[C@@H](C)C(=O)N[C@H](C(=O)N[C@@H](CC(C)C)C(=O)N[C@@H](CCCCN)C(=O)N[C@H](C(=O)N[C@@H](CC(C)C)C(=O)N[C@H](C(=O)N[C@H](C(=O)NCC(=O)N[C@@H](CC(C)C)C(=O)N1CCC[C@H]1C(=O)N[C@@H](C)C(=O)N[C@@H](CC(C)C)C(=O)N[C@H](C(=O)N[C@@H](CO)C(=O)N[C@@H](Cc1c[nH]c2ccccc12)C(=O)N[C@H](C(=O)N[C@@H](CCCCN)C(=O)N[C@@H](CCCNC(=N)N)C(=O)N[C@@H](CCCCN)C(=O)N[C@@H](CCCNC(=N)N)C(=O)N[C@@H](CCC(N)=O)C(=O)N[C@@H](CCC(N)=O)C(N)=O)[C@@H](C)CC)[C@@H](C)CC)[C@@H](C)O)[C@@H](C)O)C(C)C)C(C)C [MELITTIN] | – | – | – | – | – | 8 | Toxic |

Now from value to compound, other results behind:

| Drug uptake (Escherichia coli [1]) | MIC (Escherichia coli [2]) | MIC (Staphylococcus aureus) | SMILES | fold change (FC) (Escherichia coli [3]) | fold change (FC) (Escherichia coli [4]) | fold change (FC) (Escherichia coli [5]) | Activity [6] |
| --- | --- | --- | --- | --- | --- | --- | --- |
| Active | 60 µM (≈ 143 µg/mL) | 60 µM (≈ 143 µg/mL) | CC(C)COC1C[C@@H](C(=O)N2CC(OCCCNC(=N)N)C[C@H]2C(=O)N2CC(OCCCNC(=N)N)C[C@H]2C(=O)N2CC(OCC(C)C)C[C@H]2C(=O)N2CC(OCCCNC(=N)N)C[C@H]2C(=O)N2CC(OCCCNC(=N)N)C[C@H]2C(=O)N2CC(OCC(C)C)C[C@H]2C(=O)N2CC(OCCCNC(=N)N)C[C@H]2C(=O)N2CC(OCCCNC(=N)N)C[C@H]2C(=O)N2C[C@@H](OCC(C)C)CC2C(N)=O)N(C(=O)CNC(=O)c2ccc(-c3c4ccc(=O)cc-4oc4cc(O)ccc34)c(C(=O)O)c2)C1 (stereo not given in full) | 3 | – | – | – |
| – | 1 µM (≈ 4.33 µg/mL) | 2 µM (≈ 8.66 µg/mL) | CC(=O)NCC(=O)N(CCCCC(=O)NCC(=O)N1CC(OCC(C)C)C[C@H]1C(=O)N1CC(OCCCNC(=N)N)C[C@H]1C(=O)N1CC(OCCCNC(=N)N)C[C@H]1C(=O)N1CC(OCC(C)C)C[C@H]1C(=O)N1CC(OCCCNC(=N)N)C[C@H]1C(=O)N1CC(OCCCNC(=N)N)C[C@H]1C(=O)N1CC(OCC(C)C)C[C@H]1C(=O)N1CC(OCCCNC(=N)N)C[C@H]1C(=O)N1CC(OCCCNC(=N)N)C[C@H]1C(=O)N1CC(OCC(C)C)C[C@H]1C(N)=O)CCCCC(=O)NCC(=O)N1CC(OCC(C)C)C[C@H]1C(=O)N1CC(OCCCNC(=N)N)C[C@H]1C(=O)N1CC(OCCCNC(=N)N)C[C@H]1C(=O)N1CC(OCC(C)C)C[C@H]1C(=O)N1CC(OCCCNC(=N)N)C[C@H]1C(=O)N1CC(OCCCNC(=N)N)C[C@H]1C(=O)N1CC(OCC(C)C)C[C@H]1C(=O)N1CC(OCCCNC(=N)N)C[C@H]1C(=O)N1CC(OCCCNC(=N)N)C[C@H]1C(=O)N1CC(OCC(C)C)C[C@H]1C(N)=O (stereo not given in full) | – | – | – | – |
| – | 4 µM (≈ 11.9 µg/mL) | 12 µM (≈ 35.7 µg/mL) | CC(C)COC1C[C@@H](C(=O)N2CC(OCCCNC(=N)N)C[C@H]2C(=O)N2CC(OCCCNC(=N)N)C[C@H]2C(=O)N2CC(OCC(C)C)C[C@H]2C(=O)N2CC(OCCCNC(=N)N)C[C@H]2C(=O)N2CC(OCCCNC(=N)N)C[C@H]2C(=O)N2CC(OCC(C)C)C[C@H]2C(=O)N2CC(OCCCNC(=N)N)C[C@H]2C(=O)N2CC(OCCCNC(=N)N)C[C@H]2C(=O)N2CC(OCC(C)C)C[C@H]2C(=O)N2CC(OCCCNC(=N)N)C[C@H]2C(=O)N2CC(OCCCNC(=N)N)C[C@H]2C(=O)N2CC(OCC(C)C)C[C@H]2C(N)=O)N(C(=O)CNC(=O)c2ccc(-c3c4ccc(=O)cc-4oc4cc(O)ccc34)c(C(=O)O)c2)C1 (stereo not given in full) | – | 3 | – | – |
